These results are taken from article PMC4739608 (The Journal of Cell Biology, 2016).

In test [1] the test system is HFF cells. In words: Immunofluorescence of IACs in HFF cells. The note with it: HFFs prespread on FN, 3 µM FAK [i] or 10 µM PF228, 1 h. It counts as cell-based, human. Summed up: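 Cells were grown on FN-coated (10 µg/ml) coverslips or glass-bottom dishes. HFFs were spread on FN for 1 h before inhibitor or DMSO was added. Cells were fixed in 4% paraformaldehyde for 7 min, then permeabilized with 0.5% Triton X-100 for 10 min. Primary antibodies were applied for 1 h and secondaries for 30 min, in 2% BSA at RT. Stained areas >10 pixels were normalized to total cell area, with count and size per cell.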

Another test has as its system NIH3T3 cells. The test can be described thus: Immunofluorescence of IACs in NIH3T3 cells. The test is classed as cell-based, mouse. The note with it: NIH3T3 on FN, 3 µM FAK [i] or 10 µM PF228, 1 h.
Test [2] concerns HFF cells. In words: Crystal violet proliferation assay. It counts as cell-based, human. As to conditions: up to 4 d, total cell number by crystal violet.
In test [3] the test system is consensus adhesome proteins. The note with it: three other studies; ref Horton et al., 2015b; cited from earlier work.

Regarding `CS(=O)(=O)c1cccc(CNc2nc(Nc3ccc4c(c3)CCC(=O)N4)ncc2C(F)(F)F)c1` [PF228], in the test with HFF cells [1], the “FAK^Y397 levels by immunofluorescence” value is “significantly reduced”; the “area and numbers of vinculin- or paxillin-containing IACs, and the actin cytoskeleton” value is on record as “unaffected”. Further, in the test with NIH3T3 cells, the “FAK^Y397 levels by immunofluorescence” value is given as “reduction of FAK^Y397 levels” and the “vinculin- or paxillin-containing IACs” value is “did not affect”.
In the case of `CN1CCN(CCOc2cc(OC3CCOCC3)c3c(Nc4c(Cl)ccc5c4OCO5)ncnc3c2)CC1` [Src [i], N-(5-chloro-1,3-benzodioxol-4-yl)-7-[2-(4-methylpiperazin-1-yl)ethoxy]-5-(tetrahydro-2H-pyran-4-yloxy)quinazolin-4-amine], the “inhibition of proliferation relative to DMSO” value in the test with HFF cells [2] was determined as 30%.
Turning to `Cc1ccc2c(c1)C(=O)C1(O)CCN(c3ccccc3)C1=N2` (stereo not drawn) [blebbistatin], the “consensus adhesome proteins, mean fold decrease upon blebbistatin treatment” value in test [3] is given as 2.1 fold.
